This excerpt belongs to a sample that is enriched for hits.
KDM4C inh: blocks human GASC-1 (KDM4C) demethylase activity; GST-KDM4C 2-372, H3K9me3 peptide, LANCE TR-FRET; actives 0.15% (n = 96,000); inhibition, % at 12.5 µM;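 active = mean replicate inhibition above about 25%, with at least 55% of replicates also reaching it, limit read from the data, passing the limit was not always enough; inconclusive = only one of those two conditions met; inactive = neither condition met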
Target sequence (Q9H3R0 2-372 limits assumed): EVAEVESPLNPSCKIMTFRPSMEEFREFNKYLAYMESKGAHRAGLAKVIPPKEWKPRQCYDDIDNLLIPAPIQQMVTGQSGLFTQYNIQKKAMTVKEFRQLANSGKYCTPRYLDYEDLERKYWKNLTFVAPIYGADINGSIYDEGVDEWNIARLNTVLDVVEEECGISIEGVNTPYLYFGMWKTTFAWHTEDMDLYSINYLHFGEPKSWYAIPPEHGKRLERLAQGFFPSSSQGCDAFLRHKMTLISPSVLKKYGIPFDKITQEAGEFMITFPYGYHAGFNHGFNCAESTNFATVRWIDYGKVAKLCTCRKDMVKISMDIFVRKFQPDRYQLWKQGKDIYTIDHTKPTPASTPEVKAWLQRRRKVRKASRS
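Material: N-terminal GST-fused human GASC-1 (KDM4C) fragment, residues 2-372. Input: 10 nM enzyme. Incubation: enzyme reaction 30 min, then detection 60 min, both room temperature. Doses: one test concentration per compound. Read-out basis: inhibition from TR-FRET ratio decrease. Detection: LANCE TR-FRET, excitation 340 nm, emissions 618 and 671 nm.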
T cruzi growth-1: inhibitors of T. cruzi proliferation; T. cruzi beta-gal in NIH3T3, GalScreen luminescence, 90 h; inhibition, % at 8.34 µM; actives 5.9% (n = 77,000); AID 624255;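 active = mean inhibition above about 93%, with at least 55% of replicates each passing it, limit read from the data, passing the limit was not always enough; inconclusive = only one of those two conditions holds; inactive = neither condition holds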
IDH1 mut inh: IDH1 R132H (human) inhibition; O75874; IDH1 R132H reductase, diaphorase/resazurin fluorescence, 60 min; inhibition, % at 10 µM; actives 0.18% (n = 70,000); in the data active = inhibition above about 34%; inconclusive = no clear call, values can overlap the other calls; inactive = below about 11%;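 also: 0% = DMSO and 100% = no enzyme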
T cruzi growth-2: blocks T. cruzi growth in NIH3T3 host cells | shares compounds with T cruzi growth-1 | T. cruzi beta-gal in NIH3T3, GalScreen luminescence, 90 h | inhibition, % at 8.35 µM | actives 72% (n = 5,600);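 active = mean replicate inhibition above about 95% and at least 55% of replicates individually reaching it, limit read from the data; inconclusive = only one of the two criteria is met; inactive = neither criterion is met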
T cruzi growth-3: Trypanosoma cruzi proliferation inhibition; shares compounds with T cruzi growth-1; T. cruzi beta-gal in NIH3T3, GalScreen luminescence, 90 h; inhibition, % at 2.09 µM; actives 21% (n = 5,600); AID 651740;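 active = mean inhibition above about 95%, with at least 55% of replicates also reaching it, limit read from the data; inconclusive = meets just one of the two conditions; inactive = meets neither condition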;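 also: plate controls were neutral control median for no effect and positive control median for full effect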
NIH3T3 tox: NIH/3T3 (mouse) viability loss; shares compounds with T cruzi growth-1; NIH/3T3 viability, CellTiter-Glo ATP luminescence, 90 h; cytotoxicity (signal decrease), % at 8.35 µM; actives 14% (n = 5,600);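 active = mean signal decrease across replicates above about 35% based on untreated-well scatter, with enough replicates individually passing, limit read from the data; inconclusive = no rule stated though some were filed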;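 also: 0% = median of neutral control wells and 100% = median of positive control wells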
3T3 cytotox 2: NIH/3T3 (mouse) viability loss; NIH/3T3 viability, CellTiter-Glo ATP luminescence, 90 h; shares compounds with T cruzi growth-1; inhibition, % at 24.9 µM; actives 56% (n = 5,600); AID 651744;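 active = mean loss of cell viability signal at or above a set limit, and enough replicates individually reaching it; inconclusive = meets only the mean limit or only the replicate share; inactive = meets neither condition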;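 also: 0% = median of neutral control wells and 100% = median of positive control wells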
* = called active by the depositor; u = inconclusive; x = no result given.

SMILES	KDM4C inh	T cruzi growth-1	IDH1 mut inh	T cruzi growth-2	T cruzi growth-3	NIH3T3 tox	3T3 cytotox 2
COc1cccc(-c2ccc3c(c2)O[C@H](CN(C)Cc2cccnc2)[C@H](C)CN([C@H](C)CO)S3(=O)=O)c1	0	112*	0	97*	64	54*	64*
COc1ccccc1C#Cc1ccc([C@H]2[C@@H](C#N)N(C(=O)C3CCC3)[C@@H]2CO)cc1	0	u	x	106*	108*	2	96*
COCCNC(=O)C[C@@H]1CC[C@H]2[C@H](COc3ccc(NC(=O)C4CCOCC4)cc3C(=O)N2C)O1	0	20	x	x	x	x	x
OC[C@@H]1[C@H](c2ccc(-c3cccnc3)cc2)[C@H]2CN(CC3CCOCC3)CCCCN12	x	97*	x	u	83	-9	7
CC(C)NC(=O)N1[C@H](C(=O)NC2CCC2)[C@@H](CO)[C@@H]2Cn3c(ccc(-c4ccccc4F)c3=O)[C@@H]21	0	9	x	x	x	x	x
CCS(=O)(=O)Nc1ccc2c(c1)C(=O)N(C)C[C@H](OC)[C@H](C)CN(C(=O)C1CCC1)[C@@H](C)CO2	1	13	0	x	x	x	x
CC(C)CC#Cc1ccc2c(c1)O[C@H](CN(C)C(=O)NC(C)C)[C@@H](C)CN([C@@H](C)CO)S2(=O)=O	-1	70	-3	x	x	x	x
CN1[C@H](C(=O)NCc2ccccn2)[C@@H](CO)[C@@H]2Cn3c(ccc(-c4cccc(F)c4)c3=O)[C@@H]21	5	111*	x	52	5	17	13
C[C@@H]1CCCCO[C@H](CN(C)C(=O)Nc2ccc(F)cc2)[C@H](C)CN([C@H](C)CO)C(=O)c2cc(NC(=O)Nc3ccc(C(F)(F)F)cc3)ccc2O1	-3	93	x	x	x	x	x
COc1cccc(S(=O)(=O)N(C)C[C@@H]2Oc3ncc(C#Cc4ccc(OC)c(OC)c4)cc3C(=O)N([C@H](C)CO)C[C@@H]2C)c1	-3	60	1	x	x	x	x
CCCNC(=O)N1[C@H](CO)[C@@H]2c3ccccc3N(C)C[C@@H]21	0	3	x	x	x	x	x
C[C@H]1CN([C@@H](C)CO)C(=O)c2cc(NC(=O)Nc3cccc4ccccc34)ccc2O[C@H]1CN(C)Cc1ccc2c(c1)OCO2	-4	100*	-12	90	93	28	32*
C[C@@H]1CN([C@H](C)CO)C(=O)Cc2cc(NC(=O)Nc3ccccc3)ccc2O[C@H]1CN(C)Cc1ccncc1	-1	98*	10	-14	8	4	-8
COc1cccc(CN(C)C[C@H]2OCc3cn(nn3)CCCC(=O)N([C@H](C)CO)C[C@H]2C)c1	1	-61	15	x	x	x	x
Cn1cnc(S(=O)(=O)N[C@@H]2C=C[C@@H](CC(=O)Nc3ccccc3)O[C@@H]2CO)c1	-1	x	0	x	x	x	x
CCNC(=O)C[C@@H]1CC[C@H]2[C@@H](COC[C@@H](O)CN2C(=O)Nc2ccc(Cl)c(Cl)c2)O1	-1	11	x	x	x	x	x
C[C@@H]1CN([C@H](C)CO)S(=O)(=O)c2ccc(C3=CCCCC3)cc2O[C@@H]1CN(C)C(=O)Cc1ccccc1	-1	103	0	x	x	x	x
C[C@@H]1CN([C@H](C)CO)S(=O)(=O)c2ccc(C#CCN(C)C)cc2O[C@H]1CN(C)Cc1cccnc1	5	96*	6	101*	93	25	42*
COc1ccc(-c2ccc3n(c2=O)C[C@@H]2[C@@H](CO)[C@H](C(=O)N(C)C)N(CC4CC4)[C@H]32)cc1	28*	103*	x	22	9	-3	19
COc1ccccc1NC(=O)N[C@H]1CC[C@H](CCn2cc(-c3ccccc3OC)nn2)O[C@@H]1CO	x	149*	-1	20	22	1	u
C[C@@H]1CN([C@@H](C)CO)C(=O)c2cc(NC(=O)C3CCCCC3)ccc2O[C@H]1CN(C)Cc1ccc(-c2ccccc2)cc1	0	110*	x	102*	100*	16	7
C[C@@H]1CN([C@@H](C)CO)S(=O)(=O)c2ccc(C#CCN(C)C)cc2O[C@@H]1CN(C)Cc1cccnc1	6	u	0	99*	62	28	48*
CN(C)C(=O)c1cccc(-c2ccc3c(c2)[C@@H]2[C@@H](CCN2C(=O)Cc2ccccn2)[C@@H](CO)N3C)c1	2	27	x	x	x	x	x
Cc1ccc(-c2ccc3c(c2)O[C@H](CN(C)C(=O)Nc2ccc(F)cc2)[C@H](C)CN([C@H](C)CO)S3(=O)=O)cc1	-1	122*	x	110*	80	5	66*
CCc1cnc(N2[C@H](C#N)[C@@H](c3ccc(C#CCC4CCCC4)cc3)[C@@H]2CO)s1	-1	u	x	96*	106*	-15	104*
SMILES	KDM4C inh	T cruzi growth-1	IDH1 mut inh	T cruzi growth-2	T cruzi growth-3	NIH3T3 tox	3T3 cytotox 2
CO[C@@H](CN(C)Cc1ccc(-c2ccccn2)cc1)[C@H](C)CN(C(=O)Nc1ccc(F)cc1)[C@@H](C)CO	-2	95	0	x	x	x	x
OC[C@@H]1[C@H](c2ccc(-c3ccc(F)cc3)cc2)[C@H]2CN(CCC(F)(F)F)CCCCN12	1	75	x	x	x	x	x
COc1cccc(S(=O)(=O)N2CCCCN3[C@H](CO)[C@H](c4ccc(-c5cncnc5)cc4)[C@H]3C2)c1	0	82	x	x	x	x	x
COc1ccc(C#Cc2ccc3c(c2)[C@@H]2[C@@H](CCN2C(=O)C2CCC2)[C@@H](CO)N3)cc1	4	x	x	x	x	x	x
Cc1ccc(S(=O)(=O)NCC(=O)Nc2ccc(C(F)(F)F)cc2)cc1	x	x	0	x	x	x	x
COc1ccccc1NC(=O)N[C@@H]1CC[C@@H](CCn2cc(-c3ccccc3OC)nn2)O[C@H]1CO	-1	0	-1	x	x	x	x
CCc1cnc(N2[C@@H](C#N)[C@H](c3ccc(-c4cccc(F)c4)cc3)[C@@H]2CO)s1	-2	83	x	x	x	x	x
C[C@H](CO)N1C[C@H](C)[C@H](CN(C)C(=O)Nc2ccc(F)cc2)OCCCC[C@H](C)Oc2ccc(N(C)C)cc2C1=O	3	32	x	x	x	x	x
COCC(=O)Nc1ccc2c(c1)C(=O)N(C)[C@@H]1CC[C@H](CC(=O)NCCCN(C)C)O[C@H]1CO2	5	-5	x	x	x	x	x
C/C=C/c1ccc2c(c1)O[C@@H](CN(C)Cc1cccnc1)[C@H](C)CN([C@@H](C)CO)S2(=O)=O	-3	106*	28	101*	82	38*	70*
C/C=C/c1ccc([C@H]2[C@H]3CN(C(=O)Nc4ccc(F)cc4)CCCCN3[C@H]2CO)cc1	0	61	x	x	x	x	x

Assay outcomes deposited in PubChem by Broad Institute.
